Published values from different studies.
Protocols differ between the studies behind these lines.
Target: Bone morphogenetic protein receptor type-2 (BMPR2, Homo sapiens, UniProt Q13873)
Sequence (Q13873 27-1038, as in one of the studies): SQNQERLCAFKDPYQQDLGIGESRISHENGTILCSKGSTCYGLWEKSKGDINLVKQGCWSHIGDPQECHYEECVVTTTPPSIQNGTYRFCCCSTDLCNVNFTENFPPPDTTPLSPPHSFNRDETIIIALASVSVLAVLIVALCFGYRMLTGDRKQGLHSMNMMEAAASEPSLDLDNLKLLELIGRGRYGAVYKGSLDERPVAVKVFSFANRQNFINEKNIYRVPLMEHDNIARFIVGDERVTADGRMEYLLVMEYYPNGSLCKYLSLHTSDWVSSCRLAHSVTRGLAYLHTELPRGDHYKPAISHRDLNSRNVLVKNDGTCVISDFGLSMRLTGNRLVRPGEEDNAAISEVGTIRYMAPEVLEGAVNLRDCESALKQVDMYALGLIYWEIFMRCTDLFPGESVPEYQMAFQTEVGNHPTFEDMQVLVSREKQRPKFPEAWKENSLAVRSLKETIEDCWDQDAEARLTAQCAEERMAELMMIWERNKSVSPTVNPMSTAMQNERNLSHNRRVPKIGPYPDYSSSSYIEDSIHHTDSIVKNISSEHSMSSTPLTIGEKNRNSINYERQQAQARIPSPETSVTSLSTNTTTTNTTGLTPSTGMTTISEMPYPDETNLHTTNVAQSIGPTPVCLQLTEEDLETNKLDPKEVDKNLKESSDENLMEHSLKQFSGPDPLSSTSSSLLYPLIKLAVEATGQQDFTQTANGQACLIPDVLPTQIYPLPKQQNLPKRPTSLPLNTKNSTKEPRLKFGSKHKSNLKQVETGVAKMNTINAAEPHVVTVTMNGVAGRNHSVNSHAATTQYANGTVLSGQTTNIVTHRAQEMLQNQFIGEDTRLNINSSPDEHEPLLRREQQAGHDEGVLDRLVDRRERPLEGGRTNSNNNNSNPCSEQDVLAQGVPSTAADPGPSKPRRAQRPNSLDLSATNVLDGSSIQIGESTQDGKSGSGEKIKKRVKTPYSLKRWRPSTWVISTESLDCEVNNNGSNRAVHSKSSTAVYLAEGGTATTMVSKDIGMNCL

| Structure (SMILES) | assay | setting | measurement | result |
| --- | --- | --- | --- | --- |
| CC#CC(=O)N1CCC[C@H]1c1nc(-c2ccc(C(=O)Nc3ccccn3)cc2)c2c(N)nccn12 | enzyme activity, inhibitor | 1 µM | inhibition | 0% |
| CCCCC(=O)Nc1ccc(-c2ccc3ncn(CCC)c(=O)c3c2)cn1 | binding, competition with immobilised ligand | 0.5 µM | remaining binding | 100% |
| C=CC(=O)N1CCC[C@@H](n2nc(-c3ccc(Oc4ccccc4)cc3)c3c(N)ncnc32)C1 | enzyme activity, inhibitor | 1 µM | inhibition | 19% |
| C1=C/COCc2cc(ccc2OCCN2CCCC2)Nc2nccc(n2)-c2cccc(c2)COC/1 | binding | 0.1 µM | remaining binding | 80% |
| C[C@H]1CC[C@H](n2c3cnccc3c3cnc(Nc4ccc5c(n4)CCN(C(=O)CO)C5)nc32)CC1 | binding | 1 µM | remaining binding | 100% |
| N#Cc1ccc(NC(=O)Nc2ccccc2)cc1 | cell-free assay, competition with immobilised ligand | 25 µM | remaining binding | 95% |
| COc1ccc2oc(-c3ccc4nc(N)oc4c3)c/c(=N\c3ccccc3NC(=O)CCN)c2c1 | binding | 1 µM | remaining binding | 104% |
| Cc1ccc(NC(=O)c2ccnc(C(F)(F)F)c2)cc1-c1cc(OCCO)nc(N2CCOCC2)c1 | binding | 1 µM | remaining binding | 100% |
